Laboratory results: ChEMBL document CHEMBL3046448, “Design and syntheses of novel phthalazin-1(2H)-one derivatives as acetohydroxyacid synthase inhibitors” (J Agric Food Chem, 2006)

What follows are compounds tested on Chenopodium album (assay: Herbicidal activity against Chenopodium album assessed as growth inhibition at 150 g ai/ha applied as post-emergence treatment under green house conditions measured 15 days post compound treatment). Details: 360 h, read-out: GI.
Assay type: functional
Outline: (§1)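 Post-emergence spray on pot-grown dicot weeds at the two-leaf stage in a greenhouse. Clay soil: pH 6.5, 1.6% organic matter, 37.3% clay, CEC 12.1 cmol/kg. Formulation: 100 g/L DMF/TW-80 emulsified concentrate, water-diluted to 150 g ai/ha. Untreated and DMF solvent controls. Visual inhibition rating at 15 days: ++ >80%, + 50-80%, − <50%.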

Compound | inhibition of growth at 150 g/ha [%]
COc1cc(OC)nc(Oc2cccc3c(C)nn(Cc4ccccc4Br)c(=O)c23)n1 | < 50
COc1cc(OC)nc(Oc2cccc3c(C)nn(Cc4cccc(Br)c4)c(=O)c23)n1 | < 50
COc1cc(OC)nc(Oc2cccc3c(C)nn(Cc4ccc(Br)cc4)c(=O)c23)n1 | < 50
COc1cc(OC)nc(Oc2cccc3c(C)nn(Cc4ccc(C)cc4)c(=O)c23)n1 | < 50
COc1cc(OC)nc(Oc2cccc3c(C)nn(Cc4ccc(Cl)cc4)c(=O)c23)n1 | < 50

What follows are compounds tested on Amaranthus retroflexus (assay: Herbicidal activity against Amaranthus retroflexus assessed as growth inhibition at 150 g ai/ha applied as pre-emergence treatment 24 hr after weeds seeds sowing under green house conditions measured 15 days post compound treatment). Details: read-out: GI.
Assay type: functional
Outline: (§2)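 Pre-emergence spray applied 24 h after sowing weeds in pots in a greenhouse. Clay soil: pH 6.5, 1.6% organic matter, 37.3% clay, CEC 12.1 cmol/kg. Formulation: 100 g/L emulsified concentrate (DMF solvent, TW-80 emulsifier) diluted with water to 150 g ai/ha. Untreated and DMF-treated controls. Growth inhibition judged visually at 15 days: ++ >80%, + 50-80%, − <50%.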

Compound | inhibition of growth at 150 g/ha [%]
COc1cc(OC)nc(Oc2cccc3c(C)nn(Cc4ccccc4Br)c(=O)c23)n1 | < 50
COc1cc(OC)nc(Oc2cccc3c(C)nn(Cc4cccc(Br)c4)c(=O)c23)n1 | < 50
COc1cc(OC)nc(Oc2cccc3c(C)nn(Cc4ccc(Br)cc4)c(=O)c23)n1 | < 50
COc1cc(OC)nc(Oc2cccc3c(C)nn(Cc4ccc(C)cc4)c(=O)c23)n1 | < 50
COc1cc(OC)nc(Oc2cccc3c(C)nn(Cc4ccc(Cl)cc4)c(=O)c23)n1 | < 50

Each compound was assayed on Brassica juncea (assay: Herbicidal activity against Brassica juncea assessed as growth inhibition at 150 g ai/ha applied as post-emergence treatment under green house conditions measured 15 days post compound treatment). Details: 360 h, read-out: GI.
Assay type: functional
Outline: as §1

Compound | inhibition of growth at 150 g/ha [%]
COc1cc(OC)nc(Oc2cccc3c(C)nn(Cc4ccccc4Br)c(=O)c23)n1 | < 50
COc1cc(OC)nc(Oc2cccc3c(C)nn(Cc4cccc(Br)c4)c(=O)c23)n1 | 50
COc1cc(OC)nc(Oc2cccc3c(C)nn(Cc4ccc(Br)cc4)c(=O)c23)n1 | < 50
COc1cc(OC)nc(Oc2cccc3c(C)nn(Cc4ccc(C)cc4)c(=O)c23)n1 | < 50
COc1cc(OC)nc(Oc2cccc3c(C)nn(Cc4ccc(Cl)cc4)c(=O)c23)n1 | < 50

The compounds below were run on Setaria viridis (assay: Herbicidal activity against Setaria viridis (green foxtail) assessed as growth inhibition at 150 g ai/ha applied as pre-emergence treatment 24 hr after weeds seeds sowing under green house conditions measured 15 days post compound treatment). Details: read-out: GI.
Assay type: functional
Outline: as §2

Compound | inhibition of growth at 150 g/ha [%]
COc1cc(OC)nc(Oc2cccc3c(C)nn(Cc4ccccc4Br)c(=O)c23)n1 | < 50
COc1cc(OC)nc(Oc2cccc3c(C)nn(Cc4cccc(Br)c4)c(=O)c23)n1 | < 50
COc1cc(OC)nc(Oc2cccc3c(C)nn(Cc4ccc(Br)cc4)c(=O)c23)n1 | < 50
COc1cc(OC)nc(Oc2cccc3c(C)nn(Cc4ccc(C)cc4)c(=O)c23)n1 | < 50
COc1cc(OC)nc(Oc2cccc3c(C)nn(Cc4ccc(Cl)cc4)c(=O)c23)n1 | < 50

These compounds were tested on Amaranthus retroflexus (assay: Herbicidal activity against Amaranthus retroflexus assessed as growth inhibition at 150 g ai/ha applied as post-emergence treatment under green house conditions measured 15 days post compound treatment). Details: 360 h, read-out: GI.
Assay type: functional
Outline: as §1

Compound | inhibition of growth at 150 g/ha [%]
COc1cc(OC)nc(Oc2cccc3c(C)nn(Cc4ccccc4Br)c(=O)c23)n1 | < 50
COc1cc(OC)nc(Oc2cccc3c(C)nn(Cc4cccc(Br)c4)c(=O)c23)n1 | > 80
COc1cc(OC)nc(Oc2cccc3c(C)nn(Cc4ccc(Br)cc4)c(=O)c23)n1 | < 50
COc1cc(OC)nc(Oc2cccc3c(C)nn(Cc4ccc(C)cc4)c(=O)c23)n1 | < 50
COc1cc(OC)nc(Oc2cccc3c(C)nn(Cc4ccc(Cl)cc4)c(=O)c23)n1 | < 50

The compounds below were run on Echinochloa crus-galli (assay: Herbicidal activity against Echinochloa crus-galli (barnyard grass) assessed as growth inhibition at 150 g ai/ha applied as pre-emergence treatment 24 hr after weeds seeds sowing under green house conditions measured 15 days post compound treatment). Details: read-out: GI.
Assay type: functional
Outline: as §2

Compound | inhibition of growth at 150 g/ha [%]
COc1cc(OC)nc(Oc2cccc3c(C)nn(Cc4ccccc4Br)c(=O)c23)n1 | < 50
COc1cc(OC)nc(Oc2cccc3c(C)nn(Cc4cccc(Br)c4)c(=O)c23)n1 | < 50
COc1cc(OC)nc(Oc2cccc3c(C)nn(Cc4ccc(Br)cc4)c(=O)c23)n1 | < 50
COc1cc(OC)nc(Oc2cccc3c(C)nn(Cc4ccc(C)cc4)c(=O)c23)n1 | < 50
COc1cc(OC)nc(Oc2cccc3c(C)nn(Cc4ccc(Cl)cc4)c(=O)c23)n1 | < 50

What follows are compounds tested on Brassica juncea (assay: Herbicidal activity against Brassica juncea assessed as growth inhibition at 150 g ai/ha applied as pre-emergence treatment 24 hr after weeds seeds sowing under green house conditions measured 15 days post compound treatment). Details: read-out: GI.
Assay type: functional
Outline: as §2

Compound | inhibition of growth at 150 g/ha [%]
COc1cc(OC)nc(Oc2cccc3c(C)nn(Cc4ccccc4Br)c(=O)c23)n1 | < 50
COc1cc(OC)nc(Oc2cccc3c(C)nn(Cc4cccc(Br)c4)c(=O)c23)n1 | < 50
COc1cc(OC)nc(Oc2cccc3c(C)nn(Cc4ccc(Br)cc4)c(=O)c23)n1 | < 50
COc1cc(OC)nc(Oc2cccc3c(C)nn(Cc4ccc(C)cc4)c(=O)c23)n1 | < 50
COc1cc(OC)nc(Oc2cccc3c(C)nn(Cc4ccc(Cl)cc4)c(=O)c23)n1 | < 50

Each compound was assayed against T1, Acetolactate synthase, chloroplastic (Arabidopsis thaliana, UniProt P17597) (assay: Inhibition of wild type Arabidopsis thaliana acetohydroxyacid synthase). Details: not given.
T1 sequence (P17597 whole entry): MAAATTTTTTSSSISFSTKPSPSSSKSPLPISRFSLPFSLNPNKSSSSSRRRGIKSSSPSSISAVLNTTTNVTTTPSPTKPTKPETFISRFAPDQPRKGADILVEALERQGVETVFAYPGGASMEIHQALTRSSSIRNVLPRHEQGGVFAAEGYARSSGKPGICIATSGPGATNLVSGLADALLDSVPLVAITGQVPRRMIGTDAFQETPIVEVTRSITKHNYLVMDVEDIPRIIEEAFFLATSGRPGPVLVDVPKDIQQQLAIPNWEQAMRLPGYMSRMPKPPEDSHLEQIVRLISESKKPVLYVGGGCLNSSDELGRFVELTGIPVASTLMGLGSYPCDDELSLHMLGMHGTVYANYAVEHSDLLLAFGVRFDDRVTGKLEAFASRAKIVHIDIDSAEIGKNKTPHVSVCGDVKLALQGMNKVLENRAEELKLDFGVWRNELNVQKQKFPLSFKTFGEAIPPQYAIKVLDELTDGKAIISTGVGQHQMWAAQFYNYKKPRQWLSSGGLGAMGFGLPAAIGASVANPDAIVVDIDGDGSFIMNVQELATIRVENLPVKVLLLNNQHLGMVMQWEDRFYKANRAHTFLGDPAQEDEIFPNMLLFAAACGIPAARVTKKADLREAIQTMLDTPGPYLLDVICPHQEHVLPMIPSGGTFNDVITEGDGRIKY

Compound | Ki [µM]
COc1cc(OC)nc(Oc2cccc3c(C)nn(Cc4ccccc4Br)c(=O)c23)n1 | 362
COc1cc(OC)nc(Oc2cccc3c(C)nn(Cc4cccc(Br)c4)c(=O)c23)n1 | 759
COc1cc(OC)nc(Oc2cccc3c(C)nn(Cc4ccc(Br)cc4)c(=O)c23)n1 | 310
COc1cc(OC)nc(Oc2cccc3c(C)nn(Cc4ccc(C)cc4)c(=O)c23)n1 | 637
COc1cc(OC)nc(Oc2cccc3c(C)nn(Cc4ccc(Cl)cc4)c(=O)c23)n1 | 203

These compounds were tested on Digitaria sanguinalis (assay: Herbicidal activity against Digitaria sanguinalis (hairy crabgrass) assessed as growth inhibition at 150 g ai/ha applied as post-emergence treatment under green house conditions measured 15 days post compound treatment). Details: 360 h, read-out: GI.
Assay type: functional
Outline: (§3)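 Monocot weeds grown in pots in a greenhouse and sprayed post-emergence at the one-leaf stage. Clay soil: pH 6.5, 1.6% organic matter, 37.3% clay, CEC 12.1 cmol/kg. Formulation: 100 g/L emulsified concentrate (DMF, TW-80) diluted with water to 150 g ai/ha. Untreated and DMF controls included. Growth inhibition scored visually after 15 days: ++ >80%, + 50-80%, − <50%.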

Compound | inhibition of growth at 150 g/ha [%]
COc1cc(OC)nc(Oc2cccc3c(C)nn(Cc4ccccc4Br)c(=O)c23)n1 | < 50
COc1cc(OC)nc(Oc2cccc3c(C)nn(Cc4cccc(Br)c4)c(=O)c23)n1 | 50
COc1cc(OC)nc(Oc2cccc3c(C)nn(Cc4ccc(Br)cc4)c(=O)c23)n1 | < 50
COc1cc(OC)nc(Oc2cccc3c(C)nn(Cc4ccc(C)cc4)c(=O)c23)n1 | < 50
COc1cc(OC)nc(Oc2cccc3c(C)nn(Cc4ccc(Cl)cc4)c(=O)c23)n1 | < 50

What follows are compounds tested on Setaria viridis (assay: Herbicidal activity against Setaria viridis (green foxtail) assessed as growth inhibition at 150 g ai/ha applied as post-emergence treatment under green house conditions measured 15 days post compound treatment). Details: 360 h, read-out: GI.
Assay type: functional
Outline: as §3

Compound | inhibition of growth at 150 g/ha [%]
COc1cc(OC)nc(Oc2cccc3c(C)nn(Cc4ccccc4Br)c(=O)c23)n1 | < 50
COc1cc(OC)nc(Oc2cccc3c(C)nn(Cc4cccc(Br)c4)c(=O)c23)n1 | 50
COc1cc(OC)nc(Oc2cccc3c(C)nn(Cc4ccc(Br)cc4)c(=O)c23)n1 | < 50
COc1cc(OC)nc(Oc2cccc3c(C)nn(Cc4ccc(C)cc4)c(=O)c23)n1 | < 50
COc1cc(OC)nc(Oc2cccc3c(C)nn(Cc4ccc(Cl)cc4)c(=O)c23)n1 | < 50

These compounds were tested on Chenopodium album (assay: Herbicidal activity against Chenopodium album assessed as growth inhibition at 150 g ai/ha applied as pre-emergence treatment 24 hr after weeds seeds sowing under green house conditions measured 15 days post compound treatment). Details: read-out: GI.
Assay type: functional
Outline: as §2

Compound | inhibition of growth at 150 g/ha [%]
COc1cc(OC)nc(Oc2cccc3c(C)nn(Cc4ccccc4Br)c(=O)c23)n1 | < 50
COc1cc(OC)nc(Oc2cccc3c(C)nn(Cc4cccc(Br)c4)c(=O)c23)n1 | < 50
COc1cc(OC)nc(Oc2cccc3c(C)nn(Cc4ccc(Br)cc4)c(=O)c23)n1 | < 50
COc1cc(OC)nc(Oc2cccc3c(C)nn(Cc4ccc(C)cc4)c(=O)c23)n1 | < 50
COc1cc(OC)nc(Oc2cccc3c(C)nn(Cc4ccc(Cl)cc4)c(=O)c23)n1 | < 50

The compounds below were run on Echinochloa crus-galli (assay: Herbicidal activity against Echinochloa crus-galli (barnyard grass) assessed as growth inhibition at 150 g ai/ha applied as post-emergence treatment under green house conditions measured 15 days post compound treatment). Details: 360 h, read-out: GI.
Assay type: functional
Outline: as §3

Compound | inhibition of growth at 150 g/ha [%]
COc1cc(OC)nc(Oc2cccc3c(C)nn(Cc4ccccc4Br)c(=O)c23)n1 | < 50
COc1cc(OC)nc(Oc2cccc3c(C)nn(Cc4cccc(Br)c4)c(=O)c23)n1 | 50
COc1cc(OC)nc(Oc2cccc3c(C)nn(Cc4ccc(Br)cc4)c(=O)c23)n1 | < 50
COc1cc(OC)nc(Oc2cccc3c(C)nn(Cc4ccc(C)cc4)c(=O)c23)n1 | < 50
COc1cc(OC)nc(Oc2cccc3c(C)nn(Cc4ccc(Cl)cc4)c(=O)c23)n1 | < 50

Each compound was assayed on Digitaria sanguinalis (assay: Herbicidal activity against Digitaria sanguinalis (hairy crabgrass) assessed as growth inhibition at 150 g ai/ha applied as pre-emergence treatment 24 hr after weeds seeds sowing under green house conditions measured 15 days post compound treatment). Details: read-out: GI.
Assay type: functional
Outline: as §2

Compound | inhibition of growth at 150 g/ha [%]
COc1cc(OC)nc(Oc2cccc3c(C)nn(Cc4ccccc4Br)c(=O)c23)n1 | < 50
COc1cc(OC)nc(Oc2cccc3c(C)nn(Cc4cccc(Br)c4)c(=O)c23)n1 | < 50
COc1cc(OC)nc(Oc2cccc3c(C)nn(Cc4ccc(Br)cc4)c(=O)c23)n1 | < 50
COc1cc(OC)nc(Oc2cccc3c(C)nn(Cc4ccc(C)cc4)c(=O)c23)n1 | < 50
COc1cc(OC)nc(Oc2cccc3c(C)nn(Cc4ccc(Cl)cc4)c(=O)c23)n1 | < 50
